Measured values: ChEMBL document CHEMBL1255169, “Synthesis, structure-affinity relationships, and radiolabeling of selective high-affinity 5-HT4 receptor ligands as prospective imaging probes for positron emission tomography” (J Med Chem, 2010)
Active and inactive are the calls of the source. No cut-off for these calls is given here.

What was measured:
[1] = target: 5-hydroxytryptamine receptor 4 (Cavia porcellus, UniProt O70528); experiment: Displacement of [3H]GR113808 from 5HT4 receptor in guinea pig striatal membranes; format: cell membranes, Striatum, Membrane
[2] = target: T1, 5-hydroxytryptamine receptor 4 (Homo sapiens, UniProt Q13639); experiment: Antagonist activity at 5HT4 receptor expressed in HEK293/L9 cells by cAMP assay; format: functional, cell-based
[3] = target: 5-hydroxytryptamine receptor 1A (Homo sapiens, UniProt P08908); experiment: Binding affinity to human 5-HT1A receptor
[4] = target: 5-hydroxytryptamine receptor 1E (Homo sapiens, UniProt P28566); experiment: Binding affinity to human 5-HT1E receptor
[5] = target: 5-hydroxytryptamine receptor 5A (Homo sapiens, UniProt P47898); experiment: Binding affinity to human 5-HT5A receptor
[6] = target: T2, Alpha-1A adrenergic receptor (Homo sapiens, UniProt P35348); experiment: Binding affinity to human adrenergic alpha1A receptor
T2 sequence (P35348 whole entry): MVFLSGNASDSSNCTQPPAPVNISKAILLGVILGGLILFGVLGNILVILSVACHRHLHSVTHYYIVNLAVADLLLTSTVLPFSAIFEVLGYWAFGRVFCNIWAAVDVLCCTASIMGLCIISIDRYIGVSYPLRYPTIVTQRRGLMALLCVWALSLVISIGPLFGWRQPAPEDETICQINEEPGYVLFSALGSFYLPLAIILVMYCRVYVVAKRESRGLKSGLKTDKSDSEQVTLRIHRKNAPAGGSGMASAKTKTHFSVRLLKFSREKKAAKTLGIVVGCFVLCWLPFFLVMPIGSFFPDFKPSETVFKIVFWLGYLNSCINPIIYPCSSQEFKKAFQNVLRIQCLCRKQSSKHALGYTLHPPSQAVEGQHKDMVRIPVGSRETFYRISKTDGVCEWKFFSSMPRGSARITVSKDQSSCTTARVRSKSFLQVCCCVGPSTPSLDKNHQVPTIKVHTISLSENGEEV

[7] = target: T3, Alpha-1B adrenergic receptor (Homo sapiens, UniProt P35368); experiment: Binding affinity to human adrenergic Alpha-1B receptor
T3 sequence (P35368 whole entry): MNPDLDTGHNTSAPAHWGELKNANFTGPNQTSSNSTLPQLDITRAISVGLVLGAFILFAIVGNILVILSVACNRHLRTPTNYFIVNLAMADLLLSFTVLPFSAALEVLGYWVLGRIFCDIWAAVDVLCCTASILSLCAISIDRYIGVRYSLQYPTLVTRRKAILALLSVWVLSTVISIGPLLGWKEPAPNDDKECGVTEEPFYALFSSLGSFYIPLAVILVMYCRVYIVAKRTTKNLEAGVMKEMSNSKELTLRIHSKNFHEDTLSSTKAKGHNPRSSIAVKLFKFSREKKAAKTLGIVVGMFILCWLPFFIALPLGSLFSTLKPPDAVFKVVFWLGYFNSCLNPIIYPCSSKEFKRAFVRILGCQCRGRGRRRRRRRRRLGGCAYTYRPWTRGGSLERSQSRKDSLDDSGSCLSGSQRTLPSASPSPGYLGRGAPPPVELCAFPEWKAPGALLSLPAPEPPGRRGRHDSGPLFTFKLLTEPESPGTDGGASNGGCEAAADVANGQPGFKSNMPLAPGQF

[8] = target: Alpha-2A adrenergic receptor (Homo sapiens, UniProt P08913); experiment: Binding affinity to human adrenergic alpha2A receptor
[9] = target: T4, Alpha-2B adrenergic receptor (Homo sapiens, UniProt P18089); experiment: Binding affinity to human adrenergic alpha2B receptor
T4 sequence (P18089 whole entry): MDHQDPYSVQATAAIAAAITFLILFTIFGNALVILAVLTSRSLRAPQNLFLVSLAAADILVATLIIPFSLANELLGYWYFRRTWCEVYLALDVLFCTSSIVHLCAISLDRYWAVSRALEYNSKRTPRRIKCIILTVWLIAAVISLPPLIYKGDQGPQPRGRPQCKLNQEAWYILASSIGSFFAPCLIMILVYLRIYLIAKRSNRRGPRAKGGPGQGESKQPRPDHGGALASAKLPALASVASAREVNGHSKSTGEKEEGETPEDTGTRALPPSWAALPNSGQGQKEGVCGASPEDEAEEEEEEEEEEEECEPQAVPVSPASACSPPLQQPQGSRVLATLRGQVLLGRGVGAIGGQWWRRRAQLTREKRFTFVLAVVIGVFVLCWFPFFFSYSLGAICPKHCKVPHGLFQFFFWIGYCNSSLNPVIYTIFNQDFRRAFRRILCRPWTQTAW
How it was run: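 Radioligand binding run by the NIMH Psychoactive Drug Screening Program as part of a broad receptor and binding-site panel, which included α1A, α1B, α1D and α2A–C subtypes. Affinity is expressed as Ki.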

[10] = target: Beta-2 adrenergic receptor (Rattus norvegicus, UniProt P10608); experiment: Binding affinity to rat adrenergic beta2 receptor
[11] = Binding affinity to rat sigma 2 receptor
[12] = Binding affinity to BZP receptor in rat brain; format: tissue-based
D(2) dopamine receptor = D(2) dopamine receptor (Rattus norvegicus, UniProt P61169); experiment: Binding affinity to rat dopamine D2 receptor
D(3) dopamine receptor = D(3) dopamine receptor (Rattus norvegicus, UniProt P19020); experiment: Binding affinity to rat dopamine D3 receptor
D(1B) dopamine receptor = D(1B) dopamine receptor (Homo sapiens, UniProt P21918); experiment: Binding affinity to human dopamine D5 receptor
Histamine H1 receptor = Histamine H1 receptor (Cavia porcellus, UniProt P31389); experiment: Binding affinity to guinea pig histamine H1 receptor
Histamine H3 receptor = Histamine H3 receptor (Cavia porcellus, UniProt Q9JI35); experiment: Binding affinity to guinea pig histamine H3 receptor
[13] = target: Kappa-type opioid receptor (Homo sapiens, UniProt P41145); experiment: Binding affinity to human kappa opioid receptor
Mu-type opioid receptor = Mu-type opioid receptor (Homo sapiens, UniProt P35372); experiment: Binding affinity to human mu opioid receptor
[14] = target: Muscarinic acetylcholine receptor M2 (Homo sapiens, UniProt P08172); experiment: Binding affinity to human muscarinic M2 receptor
[15] = target: Muscarinic acetylcholine receptor M3 (Homo sapiens, UniProt P20309); experiment: Binding affinity to human muscarinic M3 receptor
[16] = target: T1, 5-hydroxytryptamine receptor 4; experiment: Inverse agonist activity at 5HT4 receptor expressed in HEK293/L9 cells by cAMP assay; format: functional, cell-based
[17] = target: T1, 5-hydroxytryptamine receptor 4; experiment: Agonist activity at 5HT4 receptor expressed in HEK293/L9 cells by cAMP assay; format: functional, cell-based

T1 sequence (Q13639 whole entry): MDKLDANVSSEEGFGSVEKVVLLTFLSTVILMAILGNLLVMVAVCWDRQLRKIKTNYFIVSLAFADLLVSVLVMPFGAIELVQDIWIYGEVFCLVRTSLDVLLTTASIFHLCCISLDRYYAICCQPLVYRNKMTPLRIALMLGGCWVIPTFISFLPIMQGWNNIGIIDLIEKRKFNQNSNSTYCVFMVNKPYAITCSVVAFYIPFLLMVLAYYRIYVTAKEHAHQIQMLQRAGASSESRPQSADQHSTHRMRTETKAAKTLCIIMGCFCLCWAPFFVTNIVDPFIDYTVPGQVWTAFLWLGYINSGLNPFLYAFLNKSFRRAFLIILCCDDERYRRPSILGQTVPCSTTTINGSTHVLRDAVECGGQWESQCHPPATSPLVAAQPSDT
D(1B) dopamine receptor, sequence (P21918 whole entry): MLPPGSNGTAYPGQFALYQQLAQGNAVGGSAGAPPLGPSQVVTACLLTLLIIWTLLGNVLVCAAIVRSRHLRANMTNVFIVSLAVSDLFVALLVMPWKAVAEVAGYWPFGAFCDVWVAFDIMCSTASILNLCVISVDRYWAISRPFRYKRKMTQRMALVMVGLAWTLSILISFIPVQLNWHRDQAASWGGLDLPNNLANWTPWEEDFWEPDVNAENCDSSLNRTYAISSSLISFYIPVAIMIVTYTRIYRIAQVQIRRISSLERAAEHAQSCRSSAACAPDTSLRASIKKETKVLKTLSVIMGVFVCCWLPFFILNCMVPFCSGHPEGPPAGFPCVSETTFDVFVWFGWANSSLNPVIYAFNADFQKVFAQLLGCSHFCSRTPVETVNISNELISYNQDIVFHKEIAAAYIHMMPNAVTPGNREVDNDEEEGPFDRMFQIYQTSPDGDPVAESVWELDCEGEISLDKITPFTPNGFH
Beta-2 adrenergic receptor, sequence (P10608 whole entry): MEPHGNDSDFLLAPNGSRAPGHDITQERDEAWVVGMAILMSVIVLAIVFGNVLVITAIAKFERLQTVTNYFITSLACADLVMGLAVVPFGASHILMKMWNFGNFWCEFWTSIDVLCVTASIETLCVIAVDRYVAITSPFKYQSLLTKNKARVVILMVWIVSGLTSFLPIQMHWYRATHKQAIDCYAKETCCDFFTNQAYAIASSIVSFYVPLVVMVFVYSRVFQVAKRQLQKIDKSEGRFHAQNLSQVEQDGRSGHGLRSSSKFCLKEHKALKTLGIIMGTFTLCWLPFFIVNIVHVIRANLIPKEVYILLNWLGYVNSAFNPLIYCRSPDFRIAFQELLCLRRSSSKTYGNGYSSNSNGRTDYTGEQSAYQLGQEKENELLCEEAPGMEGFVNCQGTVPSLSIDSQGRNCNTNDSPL
Alpha-2A adrenergic receptor, sequence (P08913 whole entry): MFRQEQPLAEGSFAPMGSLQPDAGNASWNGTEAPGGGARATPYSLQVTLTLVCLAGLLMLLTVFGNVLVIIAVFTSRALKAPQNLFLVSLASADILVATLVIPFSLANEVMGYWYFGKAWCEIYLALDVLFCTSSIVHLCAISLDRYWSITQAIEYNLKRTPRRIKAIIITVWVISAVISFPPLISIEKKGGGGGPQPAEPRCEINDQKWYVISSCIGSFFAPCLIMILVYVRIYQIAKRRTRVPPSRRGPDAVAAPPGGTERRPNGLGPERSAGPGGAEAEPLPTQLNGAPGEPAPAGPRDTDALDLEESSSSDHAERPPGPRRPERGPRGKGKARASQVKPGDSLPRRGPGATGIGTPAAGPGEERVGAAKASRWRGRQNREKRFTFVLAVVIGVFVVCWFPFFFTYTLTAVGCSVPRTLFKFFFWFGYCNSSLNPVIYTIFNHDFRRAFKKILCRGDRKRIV
Mu-type opioid receptor, sequence (P35372 whole entry): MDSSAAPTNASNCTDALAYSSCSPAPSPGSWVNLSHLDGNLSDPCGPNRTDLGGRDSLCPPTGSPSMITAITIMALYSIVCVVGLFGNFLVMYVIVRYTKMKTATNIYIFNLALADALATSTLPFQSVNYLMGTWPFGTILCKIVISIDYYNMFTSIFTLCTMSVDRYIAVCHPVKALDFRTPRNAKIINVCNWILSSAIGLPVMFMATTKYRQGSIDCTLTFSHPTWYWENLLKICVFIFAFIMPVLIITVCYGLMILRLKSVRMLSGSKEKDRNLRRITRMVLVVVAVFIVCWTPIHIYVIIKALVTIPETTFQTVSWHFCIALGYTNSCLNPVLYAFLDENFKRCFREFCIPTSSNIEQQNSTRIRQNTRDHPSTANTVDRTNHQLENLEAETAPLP
Histamine H3 receptor, sequence (Q9JI35 whole entry): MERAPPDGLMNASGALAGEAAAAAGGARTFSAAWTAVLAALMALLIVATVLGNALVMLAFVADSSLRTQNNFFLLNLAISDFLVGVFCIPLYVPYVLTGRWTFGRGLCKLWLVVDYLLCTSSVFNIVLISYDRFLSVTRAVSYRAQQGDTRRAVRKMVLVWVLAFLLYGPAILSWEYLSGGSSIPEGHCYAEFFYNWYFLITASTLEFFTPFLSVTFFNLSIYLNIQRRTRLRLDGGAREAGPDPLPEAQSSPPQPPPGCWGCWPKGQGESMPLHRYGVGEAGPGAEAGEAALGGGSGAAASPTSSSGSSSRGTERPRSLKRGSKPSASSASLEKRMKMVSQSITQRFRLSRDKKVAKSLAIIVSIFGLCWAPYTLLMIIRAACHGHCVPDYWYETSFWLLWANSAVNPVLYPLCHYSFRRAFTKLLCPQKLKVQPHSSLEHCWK
5-hydroxytryptamine receptor 5A, sequence (P47898 whole entry): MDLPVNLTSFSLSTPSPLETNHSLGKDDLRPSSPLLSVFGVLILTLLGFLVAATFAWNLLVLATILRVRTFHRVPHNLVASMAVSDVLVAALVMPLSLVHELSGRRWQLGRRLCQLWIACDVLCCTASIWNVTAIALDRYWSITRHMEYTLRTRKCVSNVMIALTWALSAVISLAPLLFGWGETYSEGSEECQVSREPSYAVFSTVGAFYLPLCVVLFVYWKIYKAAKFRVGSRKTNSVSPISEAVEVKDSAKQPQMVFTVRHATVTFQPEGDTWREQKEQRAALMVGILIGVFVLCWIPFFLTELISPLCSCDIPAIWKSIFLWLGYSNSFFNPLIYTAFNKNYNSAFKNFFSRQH
Muscarinic acetylcholine receptor M2, sequence (P08172 whole entry): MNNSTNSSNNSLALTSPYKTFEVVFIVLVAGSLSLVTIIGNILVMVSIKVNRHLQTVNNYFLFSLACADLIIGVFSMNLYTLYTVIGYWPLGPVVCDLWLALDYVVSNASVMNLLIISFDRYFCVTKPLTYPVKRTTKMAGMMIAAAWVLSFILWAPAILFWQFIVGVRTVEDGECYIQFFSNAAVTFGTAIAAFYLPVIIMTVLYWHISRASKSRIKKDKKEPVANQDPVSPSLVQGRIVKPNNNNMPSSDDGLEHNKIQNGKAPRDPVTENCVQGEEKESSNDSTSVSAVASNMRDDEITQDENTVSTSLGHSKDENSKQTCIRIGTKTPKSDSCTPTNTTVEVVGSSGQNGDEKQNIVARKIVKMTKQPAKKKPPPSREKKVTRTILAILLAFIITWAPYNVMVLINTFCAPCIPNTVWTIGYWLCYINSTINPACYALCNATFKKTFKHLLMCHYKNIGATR
D(2) dopamine receptor, sequence (P61169 whole entry): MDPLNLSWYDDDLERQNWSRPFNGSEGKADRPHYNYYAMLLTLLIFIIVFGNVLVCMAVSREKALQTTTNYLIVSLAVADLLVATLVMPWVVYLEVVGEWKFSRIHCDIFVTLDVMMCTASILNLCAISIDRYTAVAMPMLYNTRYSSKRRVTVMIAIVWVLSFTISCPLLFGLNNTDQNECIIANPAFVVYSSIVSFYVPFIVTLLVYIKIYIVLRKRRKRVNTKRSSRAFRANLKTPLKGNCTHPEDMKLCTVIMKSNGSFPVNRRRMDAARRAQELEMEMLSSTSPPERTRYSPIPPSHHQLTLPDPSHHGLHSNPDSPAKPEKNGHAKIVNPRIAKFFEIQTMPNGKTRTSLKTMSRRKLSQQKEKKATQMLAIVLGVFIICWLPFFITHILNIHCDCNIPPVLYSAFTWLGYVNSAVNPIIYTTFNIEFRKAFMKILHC
5-hydroxytryptamine receptor 1A, sequence (P08908 whole entry): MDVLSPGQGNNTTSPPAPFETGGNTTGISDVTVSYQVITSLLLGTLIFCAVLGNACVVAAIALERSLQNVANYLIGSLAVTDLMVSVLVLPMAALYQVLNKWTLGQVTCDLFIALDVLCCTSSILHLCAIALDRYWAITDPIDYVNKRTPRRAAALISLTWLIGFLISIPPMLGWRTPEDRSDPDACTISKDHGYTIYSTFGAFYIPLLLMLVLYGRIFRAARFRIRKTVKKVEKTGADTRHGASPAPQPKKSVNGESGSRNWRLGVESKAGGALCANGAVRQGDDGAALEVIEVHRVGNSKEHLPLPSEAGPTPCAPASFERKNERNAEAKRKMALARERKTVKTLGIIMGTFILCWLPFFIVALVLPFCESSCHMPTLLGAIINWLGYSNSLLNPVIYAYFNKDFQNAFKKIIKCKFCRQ
D(3) dopamine receptor, sequence (P19020 whole entry): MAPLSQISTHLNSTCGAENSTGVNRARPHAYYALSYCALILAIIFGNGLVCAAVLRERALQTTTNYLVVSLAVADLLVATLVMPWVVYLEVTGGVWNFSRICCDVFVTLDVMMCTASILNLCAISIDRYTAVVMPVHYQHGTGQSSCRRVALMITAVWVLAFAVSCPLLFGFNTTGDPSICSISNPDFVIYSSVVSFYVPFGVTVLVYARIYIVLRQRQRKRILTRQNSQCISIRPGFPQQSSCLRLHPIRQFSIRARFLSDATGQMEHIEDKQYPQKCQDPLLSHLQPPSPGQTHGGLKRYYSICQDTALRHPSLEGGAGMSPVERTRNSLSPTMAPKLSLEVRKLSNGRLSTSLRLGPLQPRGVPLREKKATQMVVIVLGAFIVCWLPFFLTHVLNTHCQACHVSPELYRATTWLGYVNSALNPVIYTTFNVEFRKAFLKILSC

Structure (SMILES) | Ki [1] [nM] | Ki [3] [nM] | Ki [5] [nM] | Ki [6] [nM] | Ki [7] [nM] | Ki [8] [nM] | Ki [9] [nM] | Ki [10] [nM] | Ki [11] [nM] | Ki [12] [nM] | Ki (D(2) dopamine receptor) [nM] | Ki (D(3) dopamine receptor) [nM] | Ki (D(1B) dopamine receptor) [nM] | Ki (Histamine H1 receptor) [nM] | Ki (Histamine H3 receptor) [nM] | Ki [13] [nM] | Ki (Mu-type opioid receptor) [nM] | Ki [14] [nM] | Ki [15] [nM] | other results
CCCCN1CCC(COC(=O)c2ccc(N)c(OC)c2)CC1 | 0.738 | > 10000 | > 10000 | > 10000 | 4230 | > 10000 | > 10000 | > 10000 | 148 | > 10000 | > 10000 | 6270 | > 10000 | > 10000 | 1650 | > 10000 | > 10000 | > 10000 | 1100 | Efficacy [2]: Active; Ki [4]: > 10000 nM
CCCCN1CCC(COC(=O)c2cc(Cl)c(NC)c3c2OCCO3)CC1 | 0.577 | 300 | 8590 | 522 | > 10000 | 2240 | 671 | > 10000 | 8 | > 10000 | 220 | 336 | 972 | 2730 | > 10000 | > 10000 | > 10000 | 433 | 823 | Efficacy [16]: Active; EC50 [17]: 14.1 nM
